Screening results (PubChem BioAssay)
CSC inhib: cancer stem cell inhibition; cancer stem cell-like cells viability, luminescence; inhibition, % at 7.5 µM; 300,000 tested, 1.1% active; AID 2717; in the data active = inhibition above about 75%; tested in HMLE shEcad cells
T cruzi inh: T. cruzi replication inhibition. AID 1885. inhibition, % (no concentration beside the values). T. cruzi beta-gal in NIH3T3, luminescence, 90 h. 300,000 tested, 1.4% active;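 active = mean inhibition across valid replicates above about 55%, limit read from the data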;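 also: signal also drops with host cell toxicity which is not excluded here; 0% = plate median of DMSO wells and 100% = zero luminescence signal; higher percent means less beta-gal luminescence so fewer parasites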
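Incubation – ≥90 h infection period, 3 h prior cell attachment · System – NIH/3T3 fibroblasts plus reporter T. cruzi · Doses – compound pinned at 50 nL/well, DMSO · Read-out basis – percent inhibition of parasite-derived β-gal signal · Signal – luminescent β-galactosidase signal after 60 min lysis · Also added – 5000 T. cruzi trypomastigotes/well · Medium – Low-serum DMEM with 2% FBS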
Beta apoptosis: blocks beta cell apoptosis; protection from apoptosis, % (test concentration not listed); 300,000 tested, 0.8% active; AID 435005; INS-1E cytokine-induced death, ATP luminescence, 48 h; percent of positive-control rescue, neutral wells zero;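 active = Every replicate reaches about 75%, or at least half do and their mean reaches it too, limit read from the data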;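 also: 0% = cytokine-treated negative control wells and 100% = positive control rescue; higher means more ATP so stronger rescue from cytokine killing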
SKKanGAS inh: blocks kanamycin growth of S. pyogenes SKKanGAS strain | inhibition, % at 7.5 µM | AID 1662 | BacTiter-Glo, 6 h | 300,000 tested, 1.3% active;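 active = mean replicate score, as percent of positive control median, at least 50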;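 also: strain carries kanamycin resistance gene driven by streptokinase promoter and grows in 40 µg/ml kanamycin; loss of luminescence reflects streptokinase promoter inhibition or plain growth inhibition; 0% = median of DMSO wells and 100% = positive control at its reference dose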
Mdm2-MdmX inh: human Mdm2/MdmX binding inhibition | O15151+Q00987 | 330,000 tested, 3% active | inhibition, % at 8 µM | SaOS-2 split-luciferase Mdm2/MdmX complementation, luminescence;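 active = inhibition of at least 50% at 8 µM in the primary screen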
Target sequence (O15151 whole entry, looked up): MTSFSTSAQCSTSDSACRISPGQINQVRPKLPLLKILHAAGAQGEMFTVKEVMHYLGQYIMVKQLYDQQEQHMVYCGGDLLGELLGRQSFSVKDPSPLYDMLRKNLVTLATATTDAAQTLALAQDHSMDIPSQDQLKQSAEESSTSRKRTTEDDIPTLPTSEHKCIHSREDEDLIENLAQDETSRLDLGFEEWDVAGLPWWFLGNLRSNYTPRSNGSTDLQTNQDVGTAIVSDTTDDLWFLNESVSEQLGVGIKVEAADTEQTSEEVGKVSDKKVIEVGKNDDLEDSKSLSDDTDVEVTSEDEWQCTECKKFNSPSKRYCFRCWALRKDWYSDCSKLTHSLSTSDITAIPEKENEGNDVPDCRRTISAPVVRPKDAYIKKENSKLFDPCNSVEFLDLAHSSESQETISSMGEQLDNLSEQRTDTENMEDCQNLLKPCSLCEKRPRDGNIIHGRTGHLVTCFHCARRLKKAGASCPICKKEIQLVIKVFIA
Target sequence (Q00987 whole entry, looked up): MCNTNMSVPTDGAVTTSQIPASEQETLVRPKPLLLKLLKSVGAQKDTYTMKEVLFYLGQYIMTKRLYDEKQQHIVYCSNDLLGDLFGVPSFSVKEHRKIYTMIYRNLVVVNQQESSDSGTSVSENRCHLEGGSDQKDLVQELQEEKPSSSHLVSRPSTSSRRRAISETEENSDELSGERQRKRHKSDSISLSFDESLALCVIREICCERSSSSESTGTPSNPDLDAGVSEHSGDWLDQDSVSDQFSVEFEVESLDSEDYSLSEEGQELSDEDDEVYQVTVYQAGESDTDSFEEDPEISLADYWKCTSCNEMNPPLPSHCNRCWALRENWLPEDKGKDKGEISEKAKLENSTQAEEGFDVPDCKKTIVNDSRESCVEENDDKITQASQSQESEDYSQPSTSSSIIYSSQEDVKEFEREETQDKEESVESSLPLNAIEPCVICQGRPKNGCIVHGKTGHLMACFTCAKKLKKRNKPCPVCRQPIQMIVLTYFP
L major viab: Leishmania major promastigote growth inhibition; Leishmania major promastigotes, resazurin fluorescence viability; inhibition, % at 10 µM; 200,000 tested, 9% active; AID 1063; in the data active = inhibition above about 50%;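 also: promastigotes grown with compound for 44 hours at 28 °C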
* marks the source's active call; other numbers are inactive results; x = not tested or not shown. Shown are actives, neighbours in structure and some others; about 9.4% of the full set was active somewhere.

SMILES	CSC inhib	T cruzi inh	Beta apoptosis	SKKanGAS inh	Mdm2-MdmX inh	L major viab
C=C(COC(C)=O)CC1CC(O)[C@]2(C)OC3CC4OC5C[C@]6(C)O[C@]7(C)CCC8OC9C[C@]%10(C)OC%11C(C)=CC(=O)OC%11CC%10OC9C[C@@H](C)C8OC7CC6O[C@]5(C)C/C=C\C4OC3CC2O1 (stereo partly specified)	x	-6.5	x	20.0	30.4	x
CC(=O)O[C@@H]1CC[C@]2(C)C3CC[C@]4(C)C(=O)[C@H](O)CC4C3[C@@H](OC(C)=O)C[C@H]2C1 (stereo partly specified)	12.4	x	-5.5	x	26.3	x
COCCNCCOc1ccc(C(C)(C)c2ccccc2)cc1	70.0	20.4	-1.3	-2.6	2.2	97.8*
CN1CCN(C(=O)COc2ccc(N(C)S(=O)(=O)c3ccc(F)cc3)cc2)CC1	1.7	79.2*	0.0	-3.7	-19.7	7.5
C#CC[N+]1(C)C2CCC1CC(O)C2 (stereo unspecified)	24.3	-1.7	-1.1	0.9	22.3	-4.7
O=[N+]([O-])c1ccc(N2CCNCC2)cc1N1CCCCCC1	8.5	6.7	-5.9	-3.2	11.7	99.2*
CC(=Nc1ccc(F)cc1)c1c(O)n(C)c(=O)[nH]c1=O	-7.9	-15.7	4.6	-2.0	-15.2	x
CCC(C)NS(=O)(=O)c1ccc(OCC(=O)N2CCN(CC)CC2)cc1 (stereo unspecified)	-10.1	17.0	-5.8	-0.7	11.2	-0.1
OC(COCc1ccc(Cl)cc1)CN1CC=C(c2ccccc2)CC1 (stereo unspecified)	25.2	22.0	-4.0	-6.5	23.1	88.0*
O=P1(Oc2ccccc2)CC=C[C@H](COCc2ccccc2)O1 (stereo partly specified)	-11.5	-22.8	-2.3	-0.5	-5.0	x
CC(=O)Nc1ccc(OC(=O)N2CCCCC2)cc1	-1.0	2.0	0.4	x	12.0	-5.5
COC(=O)c1ccc(CN2CCSC2=N)cc1	10.3	-25.7	x	-10.9	7.5	x
CCN1CCN(C(=O)COc2ccc(S(=O)(=O)N(C)Cc3ccccc3)cc2)CC1	9.9	36.9	-1.6	-0.1	-3.5	99.3*
CCCCn1c(O)c(C(CC)=Nc2ccc(OCC)cc2)c(=O)[nH]c1=O	-6.4	7.6	2.2	55.1*	4.2	17.2
COc1cccc(-n2c(/C=C/c3ccc(O)c(O)c3)nc3ccccc3c2=O)c1	-9.0	-12.6	-0.9	7.5	45.2	21.4
CC(c1ccccc1F)n1cc(C(=O)Nc2ccc3nc[nH]c3c2)nn1 (stereo unspecified)	-10.1	11.0	-1.5	-5.6	22.7	71.7*
CN1CCN(c2ccc([N+](=O)[O-])c(SCCO)c2)CC1	-2.0	4.5	-8.3	-5.0	20.3	13.4
COC(=O)c1nc(-c2ccc3c(n2)C(=O)C(N)=C(OC)C3=O)c(N)c(-c2ccc(OC)c(OC)c2O)c1C	112.8*	50.4	110.9*	34.5	36.0	x
c1ccc2c(CNC3CCCCC3)c[nH]c2c1	1.8	16.5	115.1*	-3.6	-7.1	31.4
CCCCn1c(O)c(C(C)=NCc2cc(OC)cc(OC)c2)c(=O)[nH]c1=O	2.1	-12.5	-22.2	6.6	22.3	9.8
CC(C(=O)c1ccccc1)N1C(=O)c2ccccc2C1=O (stereo unspecified)	-6.9	2.4	-4.7	8.1	-7.1	75.4*
CCOC(=O)c1c(-n2c(C)cc(/C=C3/C(=O)NC(=O)N(CC)C3=O)c2C)sc2c1CCCC2	2.8	12.8	-3.1	31.6	32.5	95.8*
Cc1ccc(CNC2=NCCS2)cc1	-4.4	2.5	-3.4	-0.9	-1.7	x
Cc1noc(C)c1CSCC(=O)Nc1ccc(C#N)c(Cl)c1	-14.4	x	1.5	x	4.5	x
Cc1ccc(CC(=O)N2CCN(Cc3ccccc3)CC2)cc1	-22.5	-14.2	3.3	-6.0	2.5	-3.9
SMILES	CSC inhib	T cruzi inh	Beta apoptosis	SKKanGAS inh	Mdm2-MdmX inh	L major viab
CCN(CC)CCCC(C)N=C(c1ccccc1)c1c(O)n(C)c(=O)n(C)c1=O (stereo unspecified)	-6.0	2.1	-1.2	0.9	5.3	95.0*
O=C1NC(=O)C2(Cc3c(nc4ccccn4c3=O)N3CCCCCC32)C(=O)N1Cc1ccccc1 (stereo unspecified)	-28.2	x	1.8	x	23.5	96.7*
Cc1ccc(/C=C2\C(=O)NC(=S)N(c3ccccc3F)C2=O)s1	4.6	x	-3.6	x	x	100.6*
CC(=NCCN1CCCCC1)c1c(O)n(-c2ccccc2)c(=O)[nH]c1=O	-14.6	-7.2	-11.3	1.2	-30.5	x
COc1ccc(-n2c(/C=C/c3ccc(O)c(OC)c3)nc3ccccc3c2=O)cc1	15.5	-6.9	16.8	91.2*	44.4	x
COC(=O)C1=Nc2ccccc2/C1=C\c1c(O)n(-c2ccc(Br)cc2)c(=O)[nH]c1=O	9.4	x	-2.7	x	x	66.9*
